How the values were obtained:
Assay type in all cases: functional
[1] = system: Bacteroides fragilis; assay: Antimicrobial activity against beta lactamase-positive Bacteroides fragilis isolated from intra-abdominal infection and pelvic inflammatory disease patients after 48 hrs by agar dilution method
How it was run: (§1)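 CLSI agar dilution on brucella blood agar supplemented with laked sheep blood, hemin and vitamin K. Inocula of about 1 × 10^5 CFU/spot were applied by Steers replicator, and plates were incubated 48 h at 35°C in an anaerobic glove box. MIC was the concentration giving marked growth reduction versus the anaerobic control plate. QC strains were included each run, and β-lactamase was detected by Cefinase disk.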

[2] = system: Bacteroides thetaiotaomicron; assay: Antimicrobial activity against beta lactamase-positive Bacteroides thetaiotaomicron isolated from intra-abdominal infection and pelvic inflammatory disease patients after 48 hrs by agar dilution method; how it was run: as §1
[3] = system: Bacteroides fragilis; assay: Antimicrobial activity against beta lactamase-positive Bacteroides fragilis isolated from intra-abdominal infection and pelvic inflammatory disease patients after 48 hrs by time kill analysis
How it was run: (§2)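 The MIC was read by inspecting macrodilution time-kill tubes. Vials held prereduced brucella broth with 5% laked horse blood cells, hemin 5 μg/ml and vitamin K1 1 μg/ml. Final inoculum was 10^6–10^7 CFU/ml, prepared inside the anaerobe chamber. Vials were incubated 48 h at 35°C in a shaking water bath.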

[4] = system: Prevotella intermedia; assay: Antimicrobial activity against beta lactamase-positive Prevotella intermedia isolated from intra-abdominal infection and pelvic inflammatory disease patients after 48 hrs by time kill analysis; how it was run: as §2
[5] = system: Finegoldia magna; assay: Antimicrobial activity against beta lactamase-positive Finegoldia magna isolated from intra-abdominal infection and pelvic inflammatory disease patients after 48 hrs by time kill analysis; how it was run: as §2
[6] = system: Clostridium perfringens; assay: Antimicrobial activity against Clostridium perfringens isolated from intra-abdominal infection and pelvic inflammatory disease patients after 48 hrs by time kill analysis
How it was run: (§3)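 Macrodilution in prereduced brucella broth with 5% laked horse blood cells, 5 μg/ml hemin and 1 μg/ml vitamin K1. Final inoculum 10^6 to 10^7 CFU/ml, prepared inside the anaerobe chamber. Vials incubated 48 h at 35°C in a shaking water bath. MIC read by inspecting the time-kill tubes, alongside an antibiotic-free growth control.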

[7] = system: Clostridioides difficile; assay: Antimicrobial activity against Clostridium difficile isolated from intra-abdominal infection and pelvic inflammatory disease patients after 48 hrs by time kill analysis; how it was run: as §3
[8] = system: Bacteroides ovatus; assay: Antimicrobial activity against beta lactamase-positive Bacteroides ovatus isolated from intra-abdominal infection and pelvic inflammatory disease patients after 48 hrs by agar dilution method; how it was run: as §1
[9] = system: Phocaeicola vulgatus; assay: Antimicrobial activity against beta lactamase-positive Bacteroides vulgatus isolated from intra-abdominal infection and pelvic inflammatory disease patients after 48 hrs by agar dilution method; how it was run: as §1
[10] = system: Parabacteroides distasonis; assay: Antimicrobial activity against beta lactamase-positive Bacteroides distasonis isolated from intra-abdominal infection and pelvic inflammatory disease patients after 48 hrs by agar dilution method; how it was run: as §1
[11] = system: Prevotella bivia; assay: Antimicrobial activity against beta lactamase-positive Prevotella bivia isolated from intra-abdominal infection and pelvic inflammatory disease patients after 48 hrs by agar dilution method; how it was run: as §1
[12] = system: Prevotella disiens; assay: Antimicrobial activity against beta lactamase-positive Prevotella disiens isolated from intra-abdominal infection and pelvic inflammatory disease patients after 48 hrs by agar dilution method; how it was run: as §1
[13] = system: Prevotella intermedia; assay: Antimicrobial activity against beta lactamase-positive Prevotella intermedia isolated from intra-abdominal infection and pelvic inflammatory disease patients after 48 hrs by agar dilution method; how it was run: as §1
[14] = system: Prevotella nigrescens; assay: Antimicrobial activity against beta lactamase-positive Prevotella nigrescens isolated from intra-abdominal infection and pelvic inflammatory disease patients after 48 hrs by agar dilution method; how it was run: as §1
[15] = system: Prevotella melaninogenica; assay: Antimicrobial activity against beta lactamase-positive Prevotella melaninogenica isolated from intra-abdominal infection and pelvic inflammatory disease patients after 48 hrs by agar dilution method; how it was run: as §1
[16] = system: Prevotella denticola; assay: Antimicrobial activity against beta lactamase-positive Prevotella denticola isolated from intra-abdominal infection and pelvic inflammatory disease patients after 48 hrs by agar dilution method; how it was run: as §1
[17] = system: Prevotella corporis; assay: Antimicrobial activity against beta lactamase-positive Prevotella corporis isolated from intra-abdominal infection and pelvic inflammatory disease patients after 48 hrs by agar dilution method; how it was run: as §1
[18] = system: Prevotella buccae; assay: Antimicrobial activity against beta lactamase-positive Prevotella buccae isolated from intra-abdominal infection and pelvic inflammatory disease patients after 48 hrs by agar dilution method; settings: Segatella buccae; how it was run: as §1
[19] = system: Porphyromonas asaccharolytica; assay: Antimicrobial activity against Porphyromonas asaccharolyticus isolated from intra-abdominal infection and pelvic inflammatory disease patients after 48 hrs by agar dilution method; how it was run: as §1
[20] = system: Porphyromonas gingivalis; assay: Antimicrobial activity against Porphyromonas gingivalis isolated from intra-abdominal infection and pelvic inflammatory disease patients after 48 hrs by agar dilution method; how it was run: as §1
[21] = system: Porphyromonas levii; assay: Antimicrobial activity against Porphyromonas levii isolated from intra-abdominal infection and pelvic inflammatory disease patients after 48 hrs by agar dilution method; how it was run: as §1
[22] = system: Fusobacterium nucleatum; assay: Antimicrobial activity against beta lactamase-positive Fusobacterium nucleatum isolated from intra-abdominal infection and pelvic inflammatory disease patients after 48 hrs by agar dilution method; how it was run: as §1
[23] = system: Fusobacterium necrophorum; assay: Antimicrobial activity against Fusobacterium necrophorum isolated from intra-abdominal infection and pelvic inflammatory disease patients after 48 hrs by agar dilution method; how it was run: as §1
[24] = system: Fusobacterium varium; assay: Antimicrobial activity against Fusobacterium varium isolated from intra-abdominal infection and pelvic inflammatory disease patients after 48 hrs by agar dilution method; how it was run: as §1
[25] = system: Fusobacterium mortiferum; assay: Antimicrobial activity against beta lactamase-positive Fusobacterium mortiferum isolated from intra-abdominal infection and pelvic inflammatory disease patients after 48 hrs by agar dilution method; how it was run: as §1
[26] = system: Finegoldia magna; assay: Antimicrobial activity against Finegoldia magna isolated from intra-abdominal infection and pelvic inflammatory disease patients after 48 hrs by agar dilution method; how it was run: as §1
[27] = system: Parvimonas micra; assay: Antimicrobial activity against Micromonas micros isolated from intra-abdominal infection and pelvic inflammatory disease patients after 48 hrs by agar dilution method; how it was run: as §1
[28] = system: Peptostreptococcus anaerobius; assay: Antimicrobial activity against Peptostreptococcus anaerobius isolated from intra-abdominal infection and pelvic inflammatory disease patients after 48 hrs by agar dilution method; how it was run: as §1
[29] = system: Anaerococcus prevotii; assay: Antimicrobial activity against Anaerococcus prevotii isolated from intra-abdominal infection and pelvic inflammatory disease patients after 48 hrs by agar dilution method; how it was run: as §1
[30] = system: Anaerococcus tetradius; assay: Antimicrobial activity against Anaerococcus tetradius isolated from intra-abdominal infection and pelvic inflammatory disease patients after 48 hrs by agar dilution method; how it was run: as §1
[31] = system: Peptoniphilus asaccharolyticus; assay: Antimicrobial activity against Peptoniphilus asaccharolyticus isolated from intra-abdominal infection and pelvic inflammatory disease patients after 48 hrs by agar dilution method; how it was run: as §1
[32] = system: Clostridium perfringens; assay: Antimicrobial activity against Clostridium perfringens isolated from intra-abdominal infection and pelvic inflammatory disease patients after 48 hrs by agar dilution method
How it was run: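 CLSI agar dilution on brucella blood agar supplemented with laked sheep blood, hemin and vitamin K. Inoculum about 1 × 10^5 CFU/spot, applied by Steers replicator. Plates incubated 48 h at 35°C in an anaerobic glove box. MIC is the concentration giving marked growth reduction versus the anaerobic control plate. Standard QC strains included in each run.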

[33] = system: Clostridioides difficile; assay: Antimicrobial activity against Clostridium difficile isolated from intra-abdominal infection and pelvic inflammatory disease patients after 48 hrs by agar dilution method; how it was run: as §1
[34] = system: [Clostridium] innocuum; assay: Antimicrobial activity against Clostridium innocuum isolated from intra-abdominal infection and pelvic inflammatory disease patients after 48 hrs by agar dilution method; how it was run: as §1
[35] = system: Thomasclavelia ramosa; assay: Antimicrobial activity against Clostridium ramosum isolated from intra-abdominal infection and pelvic inflammatory disease patients after 48 hrs by agar dilution method; how it was run: as §1
[36] = system: Paraclostridium bifermentans; assay: Antimicrobial activity against Clostridium bifermentans isolated from intra-abdominal infection and pelvic inflammatory disease patients after 48 hrs by agar dilution method; how it was run: as §1
[37] = system: Enterocloster clostridioformis; assay: Antimicrobial activity against Clostridium clostridioforme isolated from intra-abdominal infection and pelvic inflammatory disease patients after 48 hrs by agar dilution method; how it was run: as §1
[38] = system: Paeniclostridium sordellii; assay: Antimicrobial activity against Clostridium sordellii isolated from intra-abdominal infection and pelvic inflammatory disease patients after 48 hrs by agar dilution method; settings: Paraclostridium sordellii; how it was run: as §1
[39] = system: Clostridium paraputrificum; assay: Antimicrobial activity against Clostridium paraputrificum isolated from intra-abdominal infection and pelvic inflammatory disease patients after 48 hrs by agar dilution method; how it was run: as §1
[40] = system: Clostridium cadaveris; assay: Antimicrobial activity against Clostridium cadaveris isolated from intra-abdominal infection and pelvic inflammatory disease patients after 48 hrs by agar dilution method; how it was run: as §1
[41] = system: Bacteroides thetaiotaomicron; assay: Antimicrobial activity against beta lactamase-positive Bacteroides thetaiotaomicron isolated from intra-abdominal infection and pelvic inflammatory disease patients after 48 hrs by time kill analysis; how it was run: as §2
[42] = system: Fusobacterium nucleatum; assay: Antimicrobial activity against beta lactamase-positive Fusobacterium nucleatum isolated from intra-abdominal infection and pelvic inflammatory disease patients after 48 hrs by time kill analysis; how it was run: as §2

CCC[C@@H]1C[C@@H](C(=O)N[C@@H]([C@H]2O[C@H](SC)[C@H](O)[C@@H](O)[C@H]2O)[C@H](C)Cl)N(C)C1 [CLINDAMYCIN]
0.016 µg/mL: MIC [4]
0.125 µg/mL: MIC [6] | MIC90 [22] | MIC [29]
0.25 µg/mL: MIC [5] | MIC90 [23] | MIC90 [25] | MIC50 [27] | MIC90 [28]
≤ 0.016 µg/mL: MIC50 [12] | MIC50 [13] | MIC50 [14] | MIC90 [14] | MIC90 [15] | MIC [17] | MIC50 [17] | MIC [18] | MIC50 [18] | MIC [19] | MIC [20] | MIC [21]
2 µg/mL: MIC50 [8] | MIC50 [26] | MIC90 [32]
0.03 µg/mL: MIC50 [9] | MIC50 [11] | MIC90 [12] | MIC90 [13] | MIC50 [15] | MIC50 [16] | MIC90 [16] | MIC90 [17] | MIC90 [18] | MIC [28] | MIC50 [28] | MIC [40]
1 µg/mL: MIC50 [1] | MIC50 [32] | MIC50 [34] | MIC [38]
16 µg/mL: MIC90 [24]
0.5 µg/mL: MIC [3] | MIC90 [9] | MIC90 [27] | MIC [30] | MIC50 [30]
4 µg/mL: MIC90 [1] | MIC50 [2] | MIC50 [10] | MIC50 [24] | MIC50 [35]
0.06 µg/mL: MIC50 [23] | MIC [25] | MIC50 [25] | MIC50 [31] | MIC [36] | MIC [37]
> 16 µg/mL: MIC90 [8] | MIC90 [10] | MIC90 [11] | MIC90 [26] | MIC90 [31] | MIC90 [33]
8 µg/mL: MIC90 [2] | MIC [7] | MIC50 [33] | MIC [39]

Cc1ncc([N+](=O)[O-])n1CCO [METRONIDAZOLE]
0.25 µg/mL: MIC50 [24] | MIC50 [27] | MIC [29] | MIC [36] | MIC [40]
≤ 0.125 µg/mL: MIC [19] | MIC [20] | MIC [21] | MIC [22] | MIC50 [22] | MIC90 [22] | MIC [23] | MIC50 [23] | MIC90 [23] | MIC [25] | MIC50 [25] | MIC90 [25] | MIC [37]
2 µg/mL: MIC [3] | MIC [6] | MIC90 [8] | MIC50 [11] | MIC90 [11] | MIC90 [12] | MIC90 [13] | MIC50 [30] | MIC90 [32] | MIC50 [35]
1 µg/mL: MIC50 [1] | MIC90 [1] | MIC50 [2] | MIC90 [2] | MIC [41] | MIC [5] | MIC50 [8] | MIC90 [9] | MIC [10] | MIC50 [10] | MIC90 [10] | MIC90 [14] | MIC90 [15] | MIC90 [16] | MIC90 [17] | MIC50 [18] | MIC90 [18] | MIC90 [26] | MIC90 [28] | MIC50 [31] | MIC90 [31] | MIC50 [32] | MIC50 [34]
0.5 µg/mL: MIC [4] | MIC [7] | MIC50 [9] | MIC [12] | MIC50 [12] | MIC50 [13] | MIC50 [14] | MIC50 [15] | MIC50 [16] | MIC50 [17] | MIC90 [24] | MIC50 [26] | MIC90 [27] | MIC50 [28] | MIC50 [33] | MIC90 [33] | MIC [38] | MIC [39]
0.016 µg/mL: MIC [42]

From ChEMBL document CHEMBL1151448, “Comparative antianaerobic activities of doripenem determined by MIC and time-kill analysis” (2008)
